Data: ChEMBL document CHEMBL1145421, “Discovery of novel antitumor antimitotic agents that also reverse tumor resistance” (J Med Chem, 2007)
The source made the active and inactive calls. No cut-off for these calls is given here.

Tests used:
HL-60 [1] = test: Growth inhibition of HL60 cells; format: functional; conditions: Homo sapiens
786-0 = test: Growth inhibition of 786-0 cells; format: functional; conditions: Homo sapiens
NCI-H460 = test: Growth inhibition of NCI-H460 cells; format: functional; conditions: Homo sapiens
HL-60 [2] = test: Cell cycle arrest in HL60 cells assessed as accumulation in S phase at 6 uM; format: functional, Homo sapiens
Procedure, shortened: (§1)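 HL-60 cells exposed 24 or 48 h to drug or ethanol vehicle. Nuclei prepared by detergent-trypsin method: citrate/sucrose/DMSO buffer, trypsin, then trypsin inhibitor plus RNase A, then propidium iodide with spermine, 30 min at 4 °C. Filtered, resuspended, DNA content measured by flow cytometry. Percentages given for G0/G1, S and G2/M. Mean ± SEM.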

HL-60 [3] = test: Cell cycle arrest in HL60 cells assessed as accumulation in G0/G1 phase at 6 uM; format: functional, Homo sapiens; procedure, shortened: as §1
CCRF-CEM = test: Growth inhibition of CCRF-CEM cells; format: functional; conditions: Homo sapiens
SK-MEL-28 = test: Growth inhibition of SK-MEL-28 cells; format: functional; conditions: Homo sapiens
[4] = Growth inhibition of LOX IMV1 cells; format: functional; conditions: Homo sapiens
Hs-578T = test: Growth inhibition of HS578T cells; format: functional; conditions: Homo sapiens
NCI-H23 = test: Growth inhibition of NCI-H23 cells; format: functional; conditions: Homo sapiens
A498 = test: Growth inhibition of A498 cells; format: functional; conditions: Homo sapiens
KM12 = test: Growth inhibition of KM12 cells; format: functional; conditions: Homo sapiens
BT-549 = test: Growth inhibition of BT549 cells; format: functional; conditions: Homo sapiens
MCF7 [5] = test: Effect on Waf1 protein expression in MCF7 cells after 24 hrs; format: functional, cell-based; conditions: Homo sapiens
Procedure, shortened: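 MCF-7 cells exposed 24 h to the indicated concentrations or ethanol control. Cells lysed and protein levels assessed by Western blot. One of two similar experiments.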

[6] = Growth inhibition of Pgp deficient MCF7/VP cells expressing MRP1; format: functional, cell-based; conditions: Homo sapiens
Procedure, shortened: (§2)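 NCI/ADR (Pgp-overexpressing) or MCF-7/VP (MRP1-expressing, Pgp-negative) cells were seeded at about 15% confluency and allowed to attach for 24 h. They were then exposed for 48 h to varying compound concentrations, limited by solubility, without added vinca drug. Survival was read by sulforhodamine B binding against ethanol solvent controls. Each value is the mean of three equally treated wells.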

PC-3 = test: Growth inhibition of PC3 cells; format: functional; conditions: Homo sapiens
HT-29 = test: Growth inhibition of HT29 cells; format: functional; conditions: Homo sapiens
UO-31 = test: Growth inhibition of UO31 cells; format: functional; conditions: Homo sapiens
SF-295 = test: Growth inhibition of SF295 cells; format: functional; conditions: Homo sapiens
NCI-H522 = test: Growth inhibition of NCI-H522 cells; format: functional; conditions: Homo sapiens
HOP-92 = test: Growth inhibition of HOP92 cells; format: functional; conditions: Homo sapiens
SK-OV-3 = test: Growth inhibition of SKOV3 cells; format: functional; conditions: Homo sapiens
COLO 205 = test: Growth inhibition of COLO205 cells; format: functional; conditions: Homo sapiens
[7] = Cytotoxicity against human T24 cells after 48 hrs by SRB binding assay; format: cell-based; conditions: T-24, 48 h
A10 [8] = test: Induction of microtubule depolymerization in rat A10 cells at 10 uM; format: functional, cell-based
Procedure, shortened: (§3)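 Rat A-10 smooth muscle cells were grown to near confluency on glass coverslips and treated for 24 h, with ethanol as control. Microtubules were stained by indirect immunofluorescence using monoclonal anti-β-tubulin and a fluorescein-conjugated anti-mouse IgG, then imaged by confocal laser scanning microscopy.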

UACC-257 = test: Growth inhibition of UACC257 cells; format: functional; conditions: Homo sapiens
RXF 393 = test: Growth inhibition of RXF393 cells; format: functional; conditions: Homo sapiens
MCF7 [9] = test: Cytotoxicity against human MCF7 cells after 48 hrs by SRB binding assay; format: functional, cell-based; conditions: MCF7, 48 h
Procedure, shortened: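 Drug-sensitive MCF-7 cells seeded at ~15% confluency and allowed 24 h recovery. Exposed 48 h to graded concentrations. Survival measured by SRB binding as % decrease versus ethanol-vehicle controls, mean of triplicate wells.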

SN12C = test: Growth inhibition of SN12C cells; format: functional; conditions: Homo sapiens
OVCAR-5 = test: Growth inhibition of OVCAR5 cells; format: functional; conditions: Homo sapiens
NCI-H226 = test: Growth inhibition of NCI-H226 cells; format: functional; conditions: Homo sapiens
IGROV-1 = test: Growth inhibition of IGROV1 cells; format: functional; conditions: Homo sapiens
MDA-MB-435 = test: Growth inhibition of MDA-MB-435 cells; format: functional; conditions: Homo sapiens
A10 [10] = test: Induction of microtubule loss in rat A10 cells after 24 hrs; format: functional, cell-based; procedure, shortened: as §3
SK-MEL-5 = test: Growth inhibition of SK-MEL-5 cells; format: functional; conditions: Homo sapiens
HCC 2998 = test: Growth inhibition of HCC2998 cells; format: functional; conditions: Homo sapiens
HL-60 [11] = test: Cell cycle arrest in HL60 cells assessed as accumulation in […] phase at 6 uM; format: functional, Homo sapiens; procedure, shortened: as §1
U-251 = test: Growth inhibition of U251 cells; format: functional; conditions: Homo sapiens
TK-10 = test: Growth inhibition of TK10 cells; format: functional; conditions: Homo sapiens
OVCAR-4 = test: Growth inhibition of OVCAR4 cells; format: functional; conditions: Homo sapiens
OVCAR-3 = test: Growth inhibition of OVCAR-3 cells; format: functional; conditions: Homo sapiens
SK-MEL-2 = test: Growth inhibition of SK-MEL-2 cells; format: functional; conditions: Homo sapiens
[12] = Growth inhibition of NCI-H322 cells; format: functional; conditions: Homo sapiens
SW-620 = test: Growth inhibition of SW620 cells; format: functional; conditions: Homo sapiens
EKVX = test: Growth inhibition of EKVX cells; format: functional; conditions: Homo sapiens
A10 [13] = test: Prevention of paracrystal formation in rat A10 cells at 10 uM; format: functional, cell-based
[14] = Cytotoxicity against MRP1 overexpressing human MCF7/VP cells after 48 hrs by SRB binding assay; format: functional, cell-based
Procedure, shortened: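 MCF-7/VP (MRP1-expressing, Pgp-negative) cells seeded at ~15% confluency and allowed 24 h to attach. Exposed 48 h to graded concentrations without vincristine. Survival measured by SRB binding versus ethanol controls.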

SNB-75 = test: Growth inhibition of SNB75 cells; format: functional; conditions: Homo sapiens
NIH3T3 = test: Induction of microtubule loss in NIH/3T3 cells after 24 hrs; format: functional, cell-based; conditions: Mus musculus
M14 = test: Growth inhibition of M14 cells; format: functional; conditions: Homo sapiens
MDA-MB-231 = test: Growth inhibition of MDA-MB-231 cells; format: functional; conditions: Homo sapiens
DU-145 = test: Growth inhibition of DU145 cells; format: functional; conditions: Homo sapiens
MCF7 [15] = test: Growth inhibition of Pgp deficient MCF7 cells expressing MRP1; format: functional, cell-based; conditions: Homo sapiens; procedure, shortened: as §2
SNB-19 = test: Growth inhibition of SNB19 cells; format: functional; conditions: Homo sapiens
MDA-N = test: Growth inhibition of MDA-N cells; format: functional; conditions: Homo sapiens
CAKI-1 = test: Growth inhibition of CAKI1 cells; format: functional; conditions: Homo sapiens
MCF7 [16] = test: Induction of microtubule loss in MCF7 cells after 24 hrs; format: functional, cell-based; conditions: Homo sapiens
K562 = test: Growth inhibition of K562 cells; format: functional; conditions: Homo sapiens
OVCAR-8 = test: Growth inhibition of OVCAR8 cells; format: functional; conditions: Homo sapiens
HCT-15 = test: Growth inhibition of HCT15 cells; format: functional; conditions: Homo sapiens
MCF7 [17] = test: Growth inhibition of MCF7 cells; format: functional; conditions: Homo sapiens
ACHN = test: Growth inhibition of ACHN cells; format: functional; conditions: Homo sapiens
SF-539 = test: Growth inhibition of SF539 cells; format: functional; conditions: Homo sapiens
A549 = test: Growth inhibition of A549 cells; format: functional; conditions: Homo sapiens
RPMI-8226 = test: Growth inhibition of RPMI8226 cells; format: functional; conditions: Homo sapiens
NCI/ADR-RES = test: Growth inhibition of NCI/ADR-RES cells; format: functional; conditions: Homo sapiens
Bos taurus = species on record: Bos taurus; test: Reduction of bovine brain tubulin polymerization
Procedure, shortened: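 Bovine brain tubulin was purified by three assembly/disassembly cycles followed by ion exchange. Tubulin at 67 μM (2.5 mg/mL) in 1 M glutamate, pH 6.6, with 4% DMSO was preincubated with compound (2–20 μM) or ethanol for 15 min at 0 °C. Then 0.5 mM GTP was added, samples were warmed to 37 °C, and A340 was followed for about 60 min.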

[18] = Growth inhibition of NCI/ADR cells expressing Pgp/MRP1; format: functional, cell-based; conditions: Homo sapiens, NCI/ADR-RES; procedure, shortened: as §2
SR = test: Growth inhibition of SR cells; format: functional; conditions: Homo sapiens
HCT-116 = test: Growth inhibition of HCT116 cells; format: functional; conditions: Homo sapiens
SF-268 = test: Growth inhibition of SF268 cells; format: functional; conditions: Homo sapiens
Malme-3M = test: Growth inhibition of MALME-3M cells; format: functional; conditions: Homo sapiens
MOLT-4 = test: Growth inhibition of MOLT4 cells; format: functional; conditions: Homo sapiens
T47D = test: Growth inhibition of T47D cells; format: functional; conditions: Homo sapiens
UACC-62 = test: Growth inhibition of UACC62 cells; format: functional; conditions: Homo sapiens
[19] = Cytotoxicity against Pgp overexpressing human NCI/ADR cells after 48 hrs by SRB binding assay; format: functional, cell-based; conditions: NCI/ADR-RES
Procedure, shortened: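 NCI/ADR (Pgp-overexpressing) cells seeded at ~15% confluency and allowed 24 h to attach. Exposed 48 h to graded concentrations, as solubility allowed, without vinblastine. Survival measured by sulforhodamine B binding as % decrease in SRB binding versus ethanol-vehicle controls, mean of three wells per condition.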

COc1cc(CCc2cn(Cc3ccccc3)c3nc(N)nc(C)c23)cc(OC)c1OC
GI50 (HL-60 [1]): 64.7 nM | GI50 (786-0): 254 nM | GI50 (NCI-H460): 162 nM | Activity (HL-60 [2]): 10.3% | Activity (HL-60 [3]): 80% | GI50 (CCRF-CEM): 58 nM | GI50 (SK-MEL-28): > 1000 nM | GI50 [4]: 250 nM | GI50 (Hs-578T): 283 nM | GI50 (NCI-H23): 278 nM | GI50 (A498): 136 nM | GI50 (KM12): 194 nM | GI50 (BT-549): > 1000 nM | Activity (MCF7 [5]): Active | IC50 [6]: 180 nM | GI50 (PC-3): 47.9 nM | GI50 (HT-29): 281 nM | GI50 (UO-31): 347 nM | GI50 (SF-295): 41.8 nM | GI50 (NCI-H522): 47.7 nM | GI50 (HOP-92): 467 nM | GI50 (SK-OV-3): 506 nM | GI50 (COLO 205): 190 nM | IC50 [7]: 280 nM | Activity (A10 [8]): Active | GI50 (UACC-257): 80.2 nM | GI50 (RXF 393): 134 nM | IC50 (MCF7 [9]): 300 nM | GI50 (SN12C): 537 nM | GI50 (OVCAR-5): > 1000 nM | GI50 (NCI-H226): 195 nM | GI50 (IGROV-1): 61.1 nM | GI50 (MDA-MB-435): 10.1 nM | Activity (A10 [10]): Dose-dependent effect | GI50 (SK-MEL-5): 61.1 nM | GI50 (HCC 2998): 317 nM | Activity (HL-60 [11]): 9.7% | GI50 (U-251): 144 nM | GI50 (TK-10): 961 nM | GI50 (OVCAR-4): 821 nM | GI50 (OVCAR-3): 28.8 nM | GI50 (SK-MEL-2): 381 nM | GI50 [12]: 581 nM | GI50 (SW-620): 236 nM | GI50 (EKVX): 424 nM | Activity (A10 [13]): inactive | IC50 [14]: 250 nM | GI50 (SNB-75): 358 nM | Activity (NIH3T3): Active | GI50 (M14): 77 nM | GI50 (MDA-MB-231): 595 nM | GI50 (DU-145): 224 nM | IC50 (MCF7 [15]): 280 nM | GI50 (SNB-19): 273 nM | GI50 (MDA-N): < 10 nM | GI50 (CAKI-1): 366 nM | Activity (MCF7 [16]): Active | GI50 (K562): 84.6 nM | GI50 (OVCAR-8): 364 nM | GI50 (HCT-15): 127 nM | GI50 (MCF7 [17]): 118 nM | GI50 (ACHN): 728 nM | GI50 (SF-539): 74.5 nM | GI50 (A549): 173 nM | GI50 (RPMI-8226): 439 nM | GI50 (NCI/ADR-RES): 145 nM | Activity (Bos taurus): Dose-dependent effect | IC50 [18]: 350 nM | GI50 (SR): 31.4 nM | GI50 (HCT-116): 286 nM | GI50 (SF-268): 669 nM | GI50 (Malme-3M): 283 nM | GI50 (MOLT-4): 285 nM | GI50 (T47D): 563 nM | GI50 (UACC-62): 39.9 nM | IC50 [19]: 250 nM
